Measured values as given in ChEMBL document CHEMBL4049408, “Exploration of 2-((Pyridin-4-ylmethyl)amino)nicotinamide Derivatives as Potent Reversal Agents against P-Glycoprotein-Mediated Multidrug Resistance” (J Med Chem, 2017).

Legend:
[1] = tested on: K562/A02; assay: Cytotoxicity against human K562/A02 cells overexpressing P-gp after 48 hrs by MTT assay; format: functional, cell-based; conditions: K562/A02, 48 h
Summary of the method: (§1)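 MTT viability in parental K562 and P-gp-overexpressing K562/A02 cells. Compound alone at a concentration series gives the IC50. Mean ± SD of three independent tests.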

[2] = tested on: K562; assay: Cytotoxicity against human K562 cells after 48 hrs by MTT assay; format: functional, cell-based; conditions: K562, 48 h; summary of the method: as §1
[3] = target: ATP-dependent translocase ABCB1 (Homo sapiens, UniProt P08183); assay: Inhibition of ABCB1 in human K562/A02 cells assessed as potentiation of adriamycin-mediated cytotoxicity by measuring reduction in ADR IC50 at 5 uM after 48 hrs by MTT assay relative to control; format: cell-based
Summary of the method: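 K562/A02 cells exposed to a series of adriamycin concentrations with modulator at 5.0 µM; 0.1% DMSO as solvent control. IC50 read by MTT. Reversal fold = IC50 without inhibitor / IC50 with inhibitor. Mean ± SD of three independent tests.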

[4] = (§2) Cytotoxicity against human K562/A02 cells assessed as cell survival at 5 uM after 48 hrs by MTT assay relative to control; format: cell-based; conditions: K562/A02 cells, read-out: Survival
Summary of the method: (§3)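 MTT viability assay in P-gp-overexpressing, ADM-resistant K562/A02 cells, alongside parental K562. […] Values are mean ± SD of three independent tests.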

[5] = tested on: K562/A02; assay: as §2; format: cell-based; conditions: k562/a02, 48 h, 5 µM; summary of the method: as §3

Chain of ATP-dependent translocase ABCB1 (P08183 whole entry): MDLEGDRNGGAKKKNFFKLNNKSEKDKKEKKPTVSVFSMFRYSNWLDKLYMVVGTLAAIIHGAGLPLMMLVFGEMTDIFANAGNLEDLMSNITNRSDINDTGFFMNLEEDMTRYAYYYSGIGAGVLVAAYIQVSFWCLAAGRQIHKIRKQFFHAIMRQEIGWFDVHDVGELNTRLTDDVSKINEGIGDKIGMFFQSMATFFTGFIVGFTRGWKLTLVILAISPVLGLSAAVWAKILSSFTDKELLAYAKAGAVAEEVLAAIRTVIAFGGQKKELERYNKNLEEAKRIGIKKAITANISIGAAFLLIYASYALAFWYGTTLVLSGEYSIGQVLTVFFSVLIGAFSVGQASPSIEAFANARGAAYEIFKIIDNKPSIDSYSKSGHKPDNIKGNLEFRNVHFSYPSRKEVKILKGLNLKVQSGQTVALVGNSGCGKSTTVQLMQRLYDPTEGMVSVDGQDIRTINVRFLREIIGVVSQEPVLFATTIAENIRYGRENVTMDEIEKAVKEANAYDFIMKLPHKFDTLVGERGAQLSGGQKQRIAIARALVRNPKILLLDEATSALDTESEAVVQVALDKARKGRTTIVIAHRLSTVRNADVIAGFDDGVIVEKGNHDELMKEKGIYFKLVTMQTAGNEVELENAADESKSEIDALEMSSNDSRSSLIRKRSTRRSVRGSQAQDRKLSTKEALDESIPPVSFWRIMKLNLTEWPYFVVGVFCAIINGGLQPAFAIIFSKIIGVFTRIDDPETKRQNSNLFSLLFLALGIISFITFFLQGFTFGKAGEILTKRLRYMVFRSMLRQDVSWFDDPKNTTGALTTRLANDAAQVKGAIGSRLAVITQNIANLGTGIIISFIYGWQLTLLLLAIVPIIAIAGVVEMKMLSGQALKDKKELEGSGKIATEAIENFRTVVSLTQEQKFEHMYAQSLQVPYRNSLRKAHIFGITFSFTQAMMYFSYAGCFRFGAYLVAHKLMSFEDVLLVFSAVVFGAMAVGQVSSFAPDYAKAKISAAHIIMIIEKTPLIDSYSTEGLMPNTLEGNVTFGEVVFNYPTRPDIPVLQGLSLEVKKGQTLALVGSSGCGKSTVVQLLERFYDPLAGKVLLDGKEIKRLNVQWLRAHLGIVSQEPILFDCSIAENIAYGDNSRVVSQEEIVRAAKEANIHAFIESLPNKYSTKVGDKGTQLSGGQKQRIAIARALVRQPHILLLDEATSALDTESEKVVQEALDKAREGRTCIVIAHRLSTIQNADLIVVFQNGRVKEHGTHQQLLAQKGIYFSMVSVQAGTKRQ

Row | SMILES | IC50 [1] | IC50 [2] | fold change (FC) [3] | viability at 48 h, 5 µM [4] | Activity [5]
1 | COc1cc(NC(=O)c2cccnc2NCc2ccncc2)cc(OC)c1OC | > 100 µM | > 100 µM | 3.51 | > 90% | –
2 | O=C(Nc1ccc(N2CCOCC2)cc1)c1cccnc1NCc1ccncc1 | > 100 µM | > 100 µM | 18.8 | > 90% | –
3 | O=C(NC1CCCc2ccccc21)c1cccnc1NCc1ccncc1 (configuration not stated) | > 100 µM | 66.1 µM | 4.24 | > 90% | –
4 | COc1cc2c(cc1OC)C(Cc1cccc3ccccc13)N(C(=O)c1cccnc1NCc1ccncc1)CC2 (configuration not stated) | > 100 µM | > 100 µM | 2.51 | – | Non-Toxic
5 | O=C(Nc1ccc(N2CCCCC2)cc1)c1cccnc1NCc1ccncc1 | > 100 µM | > 100 µM | 5.21 | > 90% | –
6 | CC(C)(C)c1ccc(NC(=O)c2cccnc2NCc2ccncc2)cc1 | > 100 µM | > 100 µM | 4.27 | > 90% | –
7 | O=C(c1cccnc1NCc1ccncc1)N(Cc1ccccc1)Cc1ccccc1 | 82.2 µM | 76.4 µM | 10.14 | – | Non-Toxic
8 | O=C(NCc1ccncc1)c1cccnc1NCc1ccncc1 | > 100 µM | > 100 µM | 7.92 | > 90% | –
9 | O=C(Nc1nc2ccccc2[nH]1)c1cccnc1NCc1ccncc1 | > 100 µM | > 100 µM | 1.69 | > 90% | –
10 | O=C(Nc1cccc2ccccc12)c1cccnc1NCc1ccncc1 | > 100 µM | > 100 µM | 7.74 | > 90% | –
11 | O=C(NC(c1ccccc1)c1ccccc1)c1cccnc1NCc1ccncc1 | > 100 µM | > 100 µM | 3.94 | – | Non-Toxic
12 | O=C(Nc1ccc(F)c(Cl)c1)c1cccnc1NCc1ccncc1 | 27.9 µM | 78.9 µM | 6.6 | > 90% | –
13 | COc1ccc(CCNC(=O)c2cccnc2NCc2ccncc2)cc1OC | > 100 µM | > 100 µM | 16.6 | > 90% | –
14 | COc1cccc(-c2nnc(NC(=O)c3cccnc3NCc3ccncc3)s2)c1 | > 100 µM | 39.5 µM | 4.6 | > 90% | –
15 | COc1ccc(C2c3cc(OC)c(OC)cc3CCN2C(=O)c2cccnc2NCc2ccncc2)cc1OC (configuration not stated) | > 100 µM | > 100 µM | 3.44 | – | Non-Toxic
16 | O=C(c1cccnc1NCc1ccncc1)N1CCC(N2CCCCC2)CC1 | > 100 µM | 51.4 µM | 1.2 | > 90% | –
17 | O=C(NCCc1cccs1)c1cccnc1NCc1ccncc1 | > 100 µM | > 100 µM | 1.37 | > 90% | –
18 | COc1cccc(NC(=O)c2cccnc2NCc2ccncc2)c1 | > 100 µM | > 100 µM | 3.76 | > 90% | –
19 | O=C(Nc1ccc(OC(F)(F)F)cc1)c1cccnc1NCc1ccncc1 | 28.7 µM | 24.2 µM | 8.42 | > 90% | –
20 | O=C(Nc1ccc(-c2ccccc2)cc1)c1cccnc1NCc1ccncc1 | 27.9 µM | 17 µM | 12.69 | > 90% | –
21 | COc1ccc(NC(=O)c2cccnc2NCc2ccncc2)cc1Cl | > 100 µM | > 100 µM | 5.29 | > 90% | –
22 | CN1CCN(c2ccc(NC(=O)c3cccnc3NCc3ccncc3)cc2)CC1 | > 100 µM | > 100 µM | 4.93 | > 90% | –
23 | COc1ccc(CN(C)C(=O)c2cccnc2NCc2ccncc2)cc1OC | > 100 µM | > 100 µM | 9.58 | > 90% | –
